Data taken from ChEMBL document CHEMBL1268908, “Design, synthesis, radiolabeling, and in vivo evaluation of carbon-11 labeled N-[2-[4-(3-cyanopyridin-2-yl)piperazin-1-yl]ethyl]-3-methoxybenzamide, a potential positron emission tomography tracer for the dopamine D(4) receptors” (J Med Chem, 2010).

How the values were obtained:
Type in all cases: ADME, organism-based, Macaca mulatta
Hippocampus [1] = assay: Biodistribution in rhesus monkey hippocampus at 150.3 MBq, iv after 0.25 mins; settings: in vivo, 15 s
Outline: (§1)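 Single male rhesus monkey anesthetized with ketamine 10 mg/kg im, head fixed. Attenuation correction by 20 min 68Ge-68Ga transmission scan. [11C]-tracer in saline (pH 7.4) given iv, specific radioactivity 2.9 TBq/μmol at injection. Dynamic 3D PET emission scan over 90 min in frames of 0.5 to 5 min. MRI T1 images used to define VOIs. Uptake expressed as […].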

[2] = Biodistribution in rhesus monkey cerebellum at 150.3 MBq, iv after 0.25 mins; settings: in vivo, 15 s
Outline: (§2)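 Male rhesus monkey under ketamine (10 mg/kg im) with head fixation. After a 20 min 68Ge-68Ga transmission scan, the [11C]-labelled tracer in saline (pH 7.4) was injected iv, at 2.9 TBq/μmol specific radioactivity at injection. A dynamic 3D PET scan followed over 90 min (6×0.5, 7×1, 20×2, 8×5 min frames). Regions were defined on T1-weighted 1.5 T MRI, and uptake is given as %ID/mL.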

[3] = Biodistribution in rhesus monkey entorhinal cortex at 150.3 MBq, iv after 1.75 mins; settings: in vivo, 105 s; outline: as §1
[4] = Biodistribution in rhesus monkey cingulate cortex at 150.3 MBq, iv after 5.5 mins; settings: in vivo; outline: as §1
Hippocampus [5] = assay: Biodistribution in rhesus monkey hippocampus at 150.3 MBq, iv after 6.5 mins; settings: in vivo
Outline: (§3)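 Male rhesus monkey under ketamine 10 mg/kg im, head fixed; 20 min 68Ge-68Ga transmission scan, then 90 min dynamic 3D PET (6×0.5, 7×1, 20×2, 8×5 min frames) after iv [11C]-labelled tracer in saline, specific radioactivity about 2.9 TBq/μmol at injection. Regions defined on T1-weighted MRI; uptake expressed as % injected dose per mL.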

[6] = Biodistribution in rhesus monkey cerebellum at 150.3 MBq, iv after 6.5 mins; settings: in vivo; outline: as §2
Hippocampus [7] = assay: Biodistribution in rhesus monkey hippocampus at 150.3 MBq, iv after 7.5 mins; settings: in vivo, 0.125 h; outline: as §3
[8] = Biodistribution in rhesus monkey cerebellum at 150.3 MBq, iv after 11 mins; settings: in vivo; outline: as §2
Hippocampus [9] = assay: Biodistribution in rhesus monkey hippocampus at 150.3 MBq, iv after 13 mins; settings: in vivo; outline: as §1
[10] = Biodistribution in rhesus monkey cerebellum at 150.3 MBq, iv after 13 mins; settings: in vivo; outline: as §2
Striatum [11] = assay: Biodistribution in rhesus monkey striatum at 150.3 MBq, iv after 15 mins; settings: in vivo, 0.25 h
[12] = Biodistribution in rhesus monkey entorhinal cortex at 150.3 MBq, iv after 19 mins; settings: in vivo; outline: as §1
Striatum [13] = assay: Biodistribution in rhesus monkey striatum at 150.3 MBq, iv after 21 mins; settings: in vivo, 0.35 h
[14] = Biodistribution in rhesus monkey cerebellum at 150.3 MBq, iv after 21 mins; settings: in vivo, 0.35 h; outline: as §2
[15] = Biodistribution in rhesus monkey cingulate cortex at 150.3 MBq, iv after 23 mins; settings: in vivo; outline: as §2
[16] = Biodistribution in rhesus monkey occipital lobe at 150.3 MBq, iv after 23 mins; settings: in vivo; outline: as §3
Hippocampus [17] = assay: Biodistribution in rhesus monkey hippocampus at 150.3 MBq, iv after 25 mins; settings: in vivo; outline: as §1
[18] = Biodistribution in rhesus monkey cerebellum at 150.3 MBq, iv after 25 mins; settings: in vivo; outline: as §2
[19] = Biodistribution in rhesus monkey cerebellum at 150.3 MBq, iv after 27 mins; settings: in vivo, 0.45 h; outline: as §2
[20] = Biodistribution in rhesus monkey occipital lobe at 150.3 MBq, iv after 27 mins; settings: in vivo, 0.45 h; outline: as §3
[21] = Biodistribution in rhesus monkey cingulate cortex at 150.3 MBq, iv after 29 mins; settings: in vivo; outline: as §2
[22] = Biodistribution in rhesus monkey retina at 150.3 MBq, iv after 29 mins; settings: in vivo
[23] = Biodistribution in rhesus monkey occipital lobe at 150.3 MBq, iv after 31 mins; settings: in vivo; outline: as §3
[24] = Biodistribution in rhesus monkey retina at 150.3 MBq, iv after 35 mins; settings: in vivo
[25] = Biodistribution in rhesus monkey entorhinal cortex at 150.3 MBq, iv after 39 mins; settings: in vivo, 0.65 h; outline: as §1
Striatum [26] = assay: Biodistribution in rhesus monkey striatum at 150.3 MBq, iv after 39 mins; settings: in vivo, 0.65 h
Hippocampus [27] = assay: Biodistribution in rhesus monkey hippocampus at 150.3 MBq, iv after 41 mins; settings: in vivo; outline: as §3
Striatum [28] = assay: Biodistribution in rhesus monkey striatum at 150.3 MBq, iv after 41 mins; settings: in vivo
[29] = Biodistribution in rhesus monkey retina at 150.3 MBq, iv after 45 mins; settings: in vivo, 0.75 h
[30] = Biodistribution in rhesus monkey entorhinal cortex at 150.3 MBq, iv after 47 mins; settings: in vivo; outline: as §1
[31] = Biodistribution in rhesus monkey cerebellum at 150.3 MBq, iv after 47 mins; settings: in vivo; outline: as §2
Hippocampus [32] = assay: Biodistribution in rhesus monkey hippocampus at 150.3 MBq, iv after 49 mins; settings: in vivo; outline: as §3
[33] = Biodistribution in rhesus monkey cingulate cortex at 150.3 MBq, iv after 49 mins; settings: in vivo; outline: as §1
Striatum [34] = assay: Biodistribution in rhesus monkey striatum at 150.3 MBq, iv after 49 mins; settings: in vivo
Striatum [35] = assay: Biodistribution in rhesus monkey striatum at 150.3 MBq, iv after 57.5 mins; settings: in vivo
[36] = Biodistribution in rhesus monkey retina at 150.3 MBq, iv after 57.5 mins; settings: in vivo
[37] = Biodistribution in rhesus monkey entorhinal cortex at 150.3 MBq, iv after 67.5 mins; settings: in vivo, 1.125 h; outline: as §1
[38] = Biodistribution in rhesus monkey occipital lobe at 150.3 MBq, iv after 67.5 mins; settings: in vivo, 1.125 h
Striatum [39] = assay: Biodistribution in rhesus monkey striatum at 150.3 MBq, iv after 77.5 mins; settings: in vivo
[40] = Biodistribution in rhesus monkey occipital lobe at 150.3 MBq, iv after 77.5 mins; settings: in vivo
[41] = Biodistribution in rhesus monkey retina at 150.3 MBq, iv after 77.5 mins; settings: in vivo
Striatum [42] = assay: Biodistribution in rhesus monkey striatum at 150.3 MBq, iv after 82.5 mins; settings: in vivo, 1.375 h
[43] = Biodistribution in rhesus monkey occipital lobe at 150.3 MBq, iv after 82.5 mins; settings: in vivo, 1.375 h
Striatum [44] = assay: Biodistribution in rhesus monkey striatum at 150.3 MBq, iv after 87.5 mins; settings: in vivo
[45] = Biodistribution in rhesus monkey retina at 150.3 MBq, iv after 87.5 mins; settings: in vivo
[46] = Biodistribution in rhesus monkey cerebellum at 150.3 MBq, iv after 2.75 mins; settings: in vivo, 165 s; outline: as §2
Hippocampus [47] = assay: Biodistribution in rhesus monkey hippocampus at 150.3 MBq, iv after 52.5 mins; settings: in vivo, 0.875 h; outline: as §3
[48] = Biodistribution in rhesus monkey retina at 150.3 MBq, iv after 52.5 mins; settings: in vivo, 0.875 h
Striatum [49] = assay: Biodistribution in rhesus monkey striatum at 150.3 MBq, iv after 72.5 mins; settings: in vivo

Question: What does the source list for `[11CH3]Oc1cccc(C(=O)NCCN2CCN(c3ncccc3C#N)CC2)c1`?
Answer: Drug uptake (Hippocampus [1]): 39.52 kBq/ml; Drug uptake [2]: 40.52 kBq/ml; Drug uptake [3]: 39.28 kBq/ml; Drug uptake [4]: 36.57 kBq/ml; Drug uptake (Hippocampus [5]): 37.33 kBq/ml; Drug uptake [6]: 31.35 kBq/ml; Drug uptake (Hippocampus [7]): 34.09 kBq/ml; Drug uptake [8]: 24.15 kBq/ml; Drug uptake (Hippocampus [9]): 23.13 kBq/ml; Drug uptake [10]: 21.2714 kBq/ml; Drug uptake (Striatum [11]): 21.63 kBq/ml; Drug uptake [12]: 21.93 kBq/ml; Drug uptake (Striatum [13]): 18.62 kBq/ml; Drug uptake [14]: 16.76 kBq/ml; Drug uptake [15]: 17.4 kBq/ml; Drug uptake [16]: 15.16 kBq/ml; Drug uptake (Hippocampus [17]): 16.72 kBq/ml; Drug uptake [18]: 15.53 kBq/ml; Drug uptake [19]: 15.14 kBq/ml; Drug uptake [20]: 14.42 kBq/ml; Drug uptake [21]: 15.04 kBq/ml; Drug uptake [22]: 56.95 kBq/ml; Drug uptake [23]: 12.89 kBq/ml; Drug uptake [24]: 57.58 kBq/ml; Drug uptake [25]: 13.49 kBq/ml; Drug uptake (Striatum [26]): 11.52 kBq/ml; Drug uptake (Hippocampus [27]): 11.5929 kBq/ml; Drug uptake (Striatum [28]): 11.2 kBq/ml; Drug uptake [29]: 56.64 kBq/ml; Drug uptake [30]: 11.44 kBq/ml; Drug uptake [31]: 10.15 kBq/ml; Drug uptake (Hippocampus [32]): 9.828 kBq/ml; Drug uptake [33]: 10.6 kBq/ml; Drug uptake (Striatum [34]): 10.09 kBq/ml; Drug uptake (Striatum [35]): 9.776 kBq/ml; Drug uptake [36]: 55.05 kBq/ml; Drug uptake [37]: 7.481 kBq/ml; Drug uptake [38]: 7.697 kBq/ml; Drug uptake (Striatum [39]): 8.262 kBq/ml; Drug uptake [40]: 8.127 kBq/ml; Drug uptake [41]: 50.63 kBq/ml; Drug uptake (Striatum [42]): 8.324 kBq/ml; Drug uptake [43]: 8.356 kBq/ml; Drug uptake (Striatum [44]): 8.125 kBq/ml; Drug uptake [45]: 52.04 kBq/ml; Drug uptake [46]: 41.81 kBq/ml; Drug uptake (Hippocampus [47]): 9.565 kBq/ml; Drug uptake [48]: 55.05 kBq/ml; Drug uptake (Striatum [49]): 9.016 kBq/ml
